Measured values reported in ChEMBL document CHEMBL4177578, “Synthesis, pharmacological activities and molecular docking studies of pyrazolyltriazoles as anti-bacterial and anti-inflammatory agents” (Bioorg Med Chem, 2017).
Values after ≈ are worked out from the molar mass of the structure shown. Active and inactive are the calls of the source. The rule behind the calls is not given here.

Key:
Assay type in all cases: functional
Micrococcus luteus [1] = assay: Antimicrobial activity against Micrococcus luteus incubated for 12 to 16 hrs by tube dilution method
Summary of the method: (§1)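 Tube dilution, serial from 500 to 1.9 µg/mL, plus drug-free control tube. Each tube inoculated with 1 mL culture at OD 0.2, incubated 37 °C for 12–16 h. MIC is the lowest concentration with no growth by turbidity. MBC is found by plating each tube on nutrient agar: the lowest concentration at which all cells are killed.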

[2] = Anti-inflammatory activity at 100 ug/ml using bovine serum albumin and egg albumin proteins incubated at 37 degC for 20 mins and then heated to 95 degC for 20 mins by UV-visible Spectrophotometry based protein denaturation method
Summary of the method: (§2)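 Albumin (bovine serum or egg) at 1% in 50 mM sodium phosphate buffer pH 6.4. Mixture is 0.1 ml test sample (1 mg/ml) plus 0.2 ml albumin, made to 5 ml with buffer. Held 37 °C for 20 min, then 95 °C for 20 min. Cooled to room temperature, turbidity read at 660 nm. % inhibition = (Abs control − Abs sample)/Abs control × 100. Triplicate, averaged.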

Salmonella typhi [3] = assay: Antimicrobial activity against Salmonella typhi incubated for 12 to 16 hrs followed by plating in nutrient agar by tube dilution method
Summary of the method: (§3)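 After 12-16 h at 37 °C in tube dilution (500 to 1.9 µg/mL; 1 mL inoculum at OD 0.2), the culture from each tube was plated on nutrient agar. MBC is the concentration at which cells are completely killed.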

Salmonella typhi [4] = assay: Antimicrobial activity against Salmonella typhi incubated for 12 to 16 hrs by tube dilution method
Summary of the method: (§4)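 Broth tube dilution, two-fold serial dilutions from 500 to 1.9 µg/mL plus a drug-free control tube. Each tube inoculated with 1 mL culture at OD 0.2 (~McFarland standard), 37 °C for 12-16 h. Turbidity compared with the control tube. MIC is the lowest concentration giving complete growth inhibition.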

Micrococcus luteus [5] = assay: Antimicrobial activity against Micrococcus luteus incubated for 12 to 16 hrs followed by plating in nutrient agar by tube dilution method; summary of the method: as §1
[6] = Anti-inflammatory activity using bovine serum albumin and egg albumin proteins incubated at 37 degC for 20 mins and then heated to 95 degC for 20 mins by UV-visible Spectrophotometry based protein denaturation method; summary of the method: as §2
Salmonella paratyphi [7] = assay: Antimicrobial activity against Salmonella paratyphi incubated for 12 to 16 hrs by tube dilution method; summary of the method: as §4
Salmonella paratyphi [8] = assay: Antimicrobial activity against Salmonella paratyphi incubated for 12 to 16 hrs followed by plating in nutrient agar by tube dilution method; summary of the method: as §3
Micrococcus luteus [9] = assay: Antimicrobial activity against Micrococcus luteus at 1 mg/ml incubated for 20 to 30 mins followed by incubation for 24 hrs at 37 degC by agar plate method
Summary of the method: (§5)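 Agar well diffusion on nutrient agar. Plates swabbed with 60 µL inoculum; 8 mm wells loaded with 100 µL of compound at 1.0 mg/mL. Held 20–30 min at 4 °C for diffusion, then 24 h at 37 °C. Inhibition zone diameter read in mm. Triplicate.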

[10] = Anti-inflammatory activity at 50 ug/ml using bovine serum albumin and egg albumin proteins incubated at 37 degC for 20 mins and then heated to 95 degC for 20 mins by UV-visible Spectrophotometry based protein denaturation method; summary of the method: as §2
Salmonella paratyphi [11] = assay: Antimicrobial activity against Salmonella paratyphi at 1 mg/ml incubated for 20 to 30 mins followed by incubation for 24 hrs at 37 degC by agar plate method; conditions: for diameter of the inhibition zone (DIZ): Salmonella enterica subsp. enterica serovar Paratyphi A
Summary of the method: (§6)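 Agar well diffusion on nutrient agar. Plates swabbed with 60 µL inoculum, 8 mm wells loaded with 100 µL sample at 1.0 mg/mL, streptomycin standard and control in separate wells. Plates held 20–30 min at 4 °C for diffusion, then 24 h at 37 °C. Zone diameter read in mm; triplicate.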

Salmonella typhi [12] = assay: Antimicrobial activity against Salmonella typhi at 1 mg/ml incubated for 20 to 30 mins followed by incubation for 24 hrs at 37 degC by agar plate method; conditions: for diameter of the inhibition zone (DIZ): Salmonella enterica subsp. enterica serovar Typhi; summary of the method: as §6
Staphylococcus aureus = assay: Antimicrobial activity against Staphylococcus aureus at 1 mg/ml incubated for 20 to 30 mins followed by incubation for 24 hrs at 37 degC by agar plate method; summary of the method: as §5
[13] = Salmonella enterica subsp. enterica serovar Typhi
[14] = Salmonella enterica subsp. enterica serovar Paratyphi A
[15] = Salmonella enterica, read-out: DIZ

Row | Compound | MIC (Micrococcus luteus [1]) | inhibition [2] | MBC (Salmonella typhi [3]; [13]) | MIC (Salmonella typhi [4]; [13]) | MBC (Micrococcus luteus [5]) | IC50 [6] | MIC (Salmonella paratyphi [7]; [14]) | MBC (Salmonella paratyphi [8]; [14]) | diameter of the inhibition zone (DIZ) (Micrococcus luteus [9]) | inhibition [10] | diameter of the inhibition zone (DIZ) (Salmonella paratyphi [11]) | diameter of the inhibition zone (DIZ) (Salmonella typhi [12]) | diameter of the inhibition zone (DIZ) (Staphylococcus aureus) | also measured
1 | [N-]=[N+]=NCc1cn(-c2ccccc2)nc1-c1ccccc1 | inactive | inactive | inactive | inactive | inactive | Not Active | inactive | inactive | inactive | inactive | inactive | inactive | inactive | –
2 | COC(=O)c1nnn(Cc2cn(-c3ccccc3)nc2-c2ccc(Cl)cc2)c1C(=O)OC | inactive | inactive | inactive | inactive | inactive | Not Active | inactive | inactive | inactive | inactive | inactive | inactive | inactive | –
3 | COc1ccc(-c2nn(-c3ccccc3)cc2CN=[N+]=[N-])cc1 | inactive | inactive | inactive | inactive | inactive | Not Active | inactive | inactive | inactive | inactive | inactive | inactive | inactive | –
4 | Cc1ccc(-n2cc(Cn3cc(-c4ccccc4)nn3)c(-c3ccccc3)n2)cc1 | inactive | inactive | inactive | inactive | inactive | Not Active | inactive | inactive | inactive | inactive | inactive | inactive | inactive | –
5 | FC(F)(F)c1ccccc1-c1cn(Cc2cn(-c3ccccc3)nc2-c2ccccc2)nn1 | inactive | inactive | inactive | inactive | inactive | Not Active | inactive | inactive | inactive | inactive | inactive | inactive | inactive | –
6 | [N-]=[N+]=NCc1cn(-c2ccccc2)nc1-c1ccc(Cl)cc1 | inactive | inactive | inactive | inactive | inactive | Not Active | inactive | inactive | inactive | inactive | inactive | inactive | inactive | –
7 | COc1ccc(-c2cn(Cc3cn(-c4ccccc4)nc3-c3ccccc3)nn2)cc1 | inactive | inactive | inactive | inactive | inactive | Not Active | inactive | inactive | inactive | inactive | inactive | inactive | inactive | –
8 | FC(F)(F)c1ccc(-c2cn(Cc3cn(-c4ccccc4)nc3-c3ccccc3)nn2)c(C(F)(F)F)c1 | inactive | inactive | inactive | inactive | inactive | Not Active | inactive | inactive | inactive | inactive | inactive | inactive | inactive | –
9 | COC(=O)c1nnn(Cc2cn(-c3ccccc3)nc2-c2ccccc2)c1C(=O)OC | inactive | inactive | inactive | inactive | inactive | Not Active | inactive | inactive | inactive | inactive | inactive | inactive | inactive | –
10 | Brc1ccc(-c2cn(Cc3cn(-c4ccccc4)nc3-c3ccccc3)nn2)cc1 | inactive | inactive | inactive | inactive | inactive | Not Active | inactive | inactive | inactive | inactive | inactive | inactive | inactive | –
11 | COC(=O)c1nnn(Cc2cn(-c3ccccc3)nc2-c2ccc(C)cc2)c1C(=O)OC | inactive | inactive | inactive | inactive | inactive | Not Active | inactive | inactive | inactive | inactive | inactive | inactive | inactive | –
12 | COc1ccc(-c2cn(Cc3cn(-c4ccccc4)nc3-c3ccccc3)nn2)c(C)c1 | inactive | inactive | inactive | inactive | inactive | Not Active | inactive | inactive | inactive | inactive | inactive | inactive | inactive | –
13 | [N-]=[N+]=NCc1cn(-c2ccc(Cl)cc2)nc1-c1ccccc1 | inactive | inactive | inactive | inactive | inactive | Not Active | inactive | inactive | inactive | inactive | inactive | inactive | inactive | –
14 | O=C([O-])Cc1ccccc1Nc1c(Cl)cccc1Cl.[Na+] [DICLOFENAC SODIUM] | – | 93.1% | – | – | – | 53.7 µg/mL | – | – | – | 66.4% | – | – | – | –
15 | CN[C@@H]1[C@H](O[C@H]2[C@H](O[C@H]3[C@H](O)[C@@H](O)[C@H](N=C(N)N)[C@@H](O)[C@@H]3N=C(N)N)O[C@@H](C)[C@]2(O)C=O)O[C@@H](CO)[C@H](O)[C@H]1O [STREPTOMYCIN] | 6.25 µg/mL (≈ 10.7 µM) | – | – | – | 6.25 µg/mL (≈ 10.7 µM) | – | – | – | – | – | – | – | – | MBC (Salmonella typhi [3]; Salmonella enterica): 6.25 µg/mL (≈ 10.7 µM); MIC (Salmonella typhi [4]; Salmonella enterica): 6.25 µg/mL (≈ 10.7 µM); MIC (Salmonella paratyphi [7]; Salmonella enterica): 6.25 µg/mL (≈ 10.7 µM); MBC (Salmonella paratyphi [8]; Salmonella enterica): 6.25 µg/mL (≈ 10.7 µM); zone of inhibition at 1000 µg/mL (Micrococcus luteus [9]; read-out: DIZ): 22.5 mm; zone of inhibition at 1000 µg/mL (Salmonella paratyphi [11]; [15]): 30 mm; zone of inhibition at 1000 µg/mL (Salmonella typhi [12]; [15]): 27 mm; zone of inhibition at 1000 µg/mL (Staphylococcus aureus; read-out: DIZ): 20.3 mm
